According to ChEMBL document CHEMBL5058577, “EUbOPEN Chemogenomics Library 2 (Multiplex)” (2022):

System: HEK-293T
Test: Multiplex assay against HEK293T
Format: toxicity, cell-based
Settings: human
Procedure, shortened: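 Live cells were stained at seeding with Hoechst33342, BioTracker Green Microtubule Cytoskeleton Dye, MitoTracker Red and Annexin V Alexa Fluor 680, then imaged on a CQ1 microscope at 37°C and 5% CO2 after compound addition. CellPathfinder machine-learning gating split cells into Hoechst high-intensity objects or normal cells. Normal cells were split into healthy, pyknosed or fragmented nuclei, and pyknosed cells into mitotic or apoptotic. Tubulin, mitochondrial-mass and membrane-permeability phenotypes are per cents of healthy-nucleus cells.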

[1] = 12 h, 1 µM, compound concentration 1 uM, replicate 1
[2] = 12 h, 1 µM, compound concentration 1 uM, replicate 2
[3] = 12 h, 10 µM, compound concentration 10 uM, replicate 1
[4] = 12 h, 10 µM, compound concentration 10 uM, replicate 2
[5] = 24 h, 1 µM, compound concentration 1 uM, replicate 1
[6] = 24 h, 1 µM, compound concentration 1 uM, replicate 2
[7] = 24 h, 10 µM, compound concentration 10 uM, replicate 1
[8] = 24 h, 10 µM, compound concentration 10 uM, replicate 2
[9] = 48 h, 1 µM, compound concentration 1 uM, replicate 1
[10] = 48 h, 1 µM, compound concentration 1 uM, replicate 2
[11] = 48 h, 10 µM, compound concentration 10 uM, replicate 1
[12] = 48 h, 10 µM, compound concentration 10 uM, replicate 2

With `N#Cc1c(N)nc(SCc2csc(-c3ccc(Cl)cc3)n2)c(C#N)c1-c1ccc(OCCO)cc1` [CAPADENOSON] the “Population Apoptotic (%)” value [1] was 36%, the “Population Fragmented Nuclei (%)” value [1] was 6% and the “Population Healthy Nuclei (%)” value [1] was 79%. The “Population Hoechst High Intensity Objects (%)” value [1] was 8%, the “Population Membrane Permeable-Phenotype (%)” value [1] was 0% and the “Population Mitochondria Different-Phenotype (%)” value [1] was 59%. The “Population Mitotic Cells (%)” value [1] was 63%, the “Population Normal (%)” value [1] was 91% and the “Population Pyknosed Nuclei (%)” value [1] was 13%. The “Population Tubulin-Different-Phenotype (%)” value [1] was 44%, the “Total Cell Count” value [1] was 373 and the “Population Apoptotic (%)” value [2] was 54%. The “Population Healthy Nuclei (%)” value [2] was 80%, the “Population Hoechst High Intensity Objects (%)” value [2] was 4% and the “Population Mitochondria Different-Phenotype (%)” value [2] was 60%. For the same compound, the “Population Mitotic Cells (%)” value [2] was 45%, the “Population Normal (%)” value [2] was 95% and the “Population Pyknosed Nuclei (%)” value [2] was 12%. For the same compound, the “Population Tubulin-Different-Phenotype (%)” value [2] was 34%, the “Total Cell Count” value [2] was 375 and the “Population Apoptotic (%)” value [3] was 57%. The “Population Fragmented Nuclei (%)” value [3] was 7%, the “Population Healthy Nuclei (%)” value [3] was 75% and the “Population Hoechst High Intensity Objects (%)” value [3] was 12%. The “Population Membrane Permeable-Phenotype (%)” value [3] was 0%, the “Population Mitochondria Different-Phenotype (%)” value [3] was 82% and the “Population Mitotic Cells (%)” value [3] was 42%. The “Population Normal (%)” value [3] was 87%, the “Population Pyknosed Nuclei (%)” value [3] was 17% and the “Population Tubulin-Different-Phenotype (%)” value [3] was 62%. The “Total Cell Count” value [3] was 307, the “Population Apoptotic (%)” value [4] was 70% and the “Population Fragmented Nuclei (%)” value [4] was 6%. For the same compound, the “Population Healthy Nuclei (%)” value [4] was 73%, the “Population Hoechst High Intensity Objects (%)” value [4] was 14% and the “Population Membrane Permeable-Phenotype (%)” value [4] was 1%. For the same compound, the “Population Mitochondria Different-Phenotype (%)” value [4] was 85%, the “Population Mitotic Cells (%)” value [4] was 29% and the “Population Normal (%)” value [4] was 85%. The “Population Pyknosed Nuclei (%)” value [4] was 20%, the “Population Tubulin-Different-Phenotype (%)” value [4] was 63% and the “Total Cell Count” value [4] was 388. The “Population Apoptotic (%)” value [5] was 36%, the “Population Fragmented Nuclei (%)” value [5] was 5% and the “Population Healthy Nuclei (%)” value [5] was 76%. The “Population Hoechst High Intensity Objects (%)” value [5] was 6%, the “Population Membrane Permeable-Phenotype (%)” value [5] was 2% and the “Population Mitochondria Different-Phenotype (%)” value [5] was 38%. The “Population Mitotic Cells (%)” value [5] was 63%, the “Population Normal (%)” value [5] was 93% and the “Population Pyknosed Nuclei (%)” value [5] was 17%. For the same compound, the “Population Tubulin-Different-Phenotype (%)” value [5] was 34%, the “Total Cell Count” value [5] was 450 and the “Population Apoptotic (%)” value [6] was 37%. For the same compound, the “Population Fragmented Nuclei (%)” value [6] was 7%, the “Population Healthy Nuclei (%)” value [6] was 79% and the “Population Hoechst High Intensity Objects (%)” value [6] was 4%. For the same compound, the “Population Membrane Permeable-Phenotype (%)” value [6] was 0%, the “Population Mitochondria Different-Phenotype (%)” value [6] was 44% and the “Population Mitotic Cells (%)” value [6] was 62%. For the same compound, the “Population Normal (%)” value [6] was 95%, the “Population Pyknosed Nuclei (%)” value [6] was 12% and the “Population Tubulin-Different-Phenotype (%)” value [6] was 23%. The “Total Cell Count” value [6] was 456, the “Population Apoptotic (%)” value [7] was 65% and the “Population Fragmented Nuclei (%)” value [7] was 8%. For the same compound, the “Population Healthy Nuclei (%)” value [7] was 68%, the “Population Hoechst High Intensity Objects (%)” value [7] was 14% and the “Population Membrane Permeable-Phenotype (%)” value [7] was 0%. For the same compound, the “Population Mitochondria Different-Phenotype (%)” value [7] was 94%, the “Population Mitotic Cells (%)” value [7] was 34% and the “Population Normal (%)” value [7] was 85%. For the same compound, the “Population Pyknosed Nuclei (%)” value [7] was 22%, the “Population Tubulin-Different-Phenotype (%)” value [7] was 62% and the “Total Cell Count” value [7] was 319. The “Population Apoptotic (%)” value [8] was 73%, the “Population Fragmented Nuclei (%)” value [8] was 4% and the “Population Hoechst High Intensity Objects (%)” value [8] was 13%. The “Population Mitochondria Different-Phenotype (%)” value [8] was 89%, the “Population Mitotic Cells (%)” value [8] was 26% and the “Population Normal (%)” value [8] was 86%. The “Population Pyknosed Nuclei (%)” value [8] was 26%, the “Population Tubulin-Different-Phenotype (%)” value [8] was 61% and the “Total Cell Count” value [8] was 391. The “Population Apoptotic (%)” value [9] was 31%, the “Population Fragmented Nuclei (%)” value [9] was 10% and the “Population Healthy Nuclei (%)” value [9] was 79%. The “Population Hoechst High Intensity Objects (%)” value [9] was 4%, the “Population Membrane Permeable-Phenotype (%)” value [9] was 1% and the “Population Mitochondria Different-Phenotype (%)” value [9] was 32%. For the same compound, the “Population Mitotic Cells (%)” value [9] was 68%, the “Population Normal (%)” value [9] was 95% and the “Population Pyknosed Nuclei (%)” value [9] was 10%. The “Population Tubulin-Different-Phenotype (%)” value [9] was 23%, the “Total Cell Count” value [9] was 621 and the “Population Apoptotic (%)” value [10] was 32%. The “Population Fragmented Nuclei (%)” value [10] was 11%, the “Population Healthy Nuclei (%)” value [10] was 80% and the “Population Hoechst High Intensity Objects (%)” value [10] was 3%. For the same compound, the “Population Membrane Permeable-Phenotype (%)” value [10] was 2%, the “Population Mitochondria Different-Phenotype (%)” value [10] was 23% and the “Population Mitotic Cells (%)” value [10] was 67%. The “Population Normal (%)” value [10] was 96%, the “Population Pyknosed Nuclei (%)” value [10] was 8% and the “Population Tubulin-Different-Phenotype (%)” value [10] was 18%. The “Total Cell Count” value [10] was 787, the “Population Apoptotic (%)” value [11] was 66% and the “Population Fragmented Nuclei (%)” value [11] was 11%. For the same compound, the “Population Healthy Nuclei (%)” value [11] was 68%, the “Population Hoechst High Intensity Objects (%)” value [11] was 12% and the “Population Membrane Permeable-Phenotype (%)” value [11] was 0%. The “Population Mitochondria Different-Phenotype (%)” value [11] was 89%, the “Population Mitotic Cells (%)” value [11] was 33% and the “Population Normal (%)” value [11] was 87%. The “Population Pyknosed Nuclei (%)” value [11] was 20%, the “Population Tubulin-Different-Phenotype (%)” value [11] was 67% and the “Total Cell Count” value [11] was 406. The “Population Apoptotic (%)” value [12] was 63%, the “Population Fragmented Nuclei (%)” value [12] was 12% and the “Population Healthy Nuclei (%)” value [12] was 73%. For the same compound, the “Population Hoechst High Intensity Objects (%)” value [12] was 10%, the “Population Mitochondria Different-Phenotype (%)” value [12] was 88% and the “Population Mitotic Cells (%)” value [12] was 36%. For the same compound, the “Population Normal (%)” value [12] was 89%, the “Population Pyknosed Nuclei (%)” value [12] was 14% and the “Population Tubulin-Different-Phenotype (%)” value [12] was 64%. For the same compound, the “Total Cell Count” value [12] was 423.
